Data taken from ChEMBL document CHEMBL2311435, “Development of 18F-labeled picolinamide probes for PET imaging of malignant melanoma” (J Med Chem, 2013).

Experiments:
[1] = test system: Intestine; test: Biodistribution in intestine of C57BL/6 mouse xenografted with mouse B16F10 cells at 3.7 MBq, iv after 1 hr by gamma-scintillation counting analysis; assay type: ADME, organism-based, B16-F10; details: in vivo
How it was run: (§1)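 1.0 × 10^6 B16F10 cells in PBS injected subcutaneously into the right shoulder of C57BL/6 mice, grown to 0.5 cm (~10 day). Tail-vein injection of about 3.7 MBq (100 μCi) 18F probe in PBS (0.1 M, pH 7.4). Killed at 1.0 or 2.0 h p.i. (n = 4 per group). Tissues excised, weighed and gamma-counted; uptake expressed as %ID/g, mean ± SD.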

[2] = test system: Brain; test: Biodistribution in brain of C57BL/6 mouse xenografted with mouse B16F10 cells at 3.7 MBq, iv after 1 hr by gamma-scintillation counting analysis; assay type: ADME, organism-based, B16-F10; details: in vivo; how it was run: as §1
[3] = test system: Stomach; test: Biodistribution in stomach of C57BL/6 mouse xenografted with mouse B16F10 cells at 3.7 MBq, iv after 1 hr by gamma-scintillation counting analysis; assay type: ADME, organism-based, B16-F10; details: in vivo; how it was run: as §1
[4] = test system: Spleen; test: Biodistribution in spleen of C57BL/6 mouse xenografted with mouse B16F10 cells at 3.7 MBq, iv after 1 hr by gamma-scintillation counting analysis; assay type: ADME, organism-based, B16-F10; details: in vivo; how it was run: as §1
[5] = test system: Pancreas; test: Biodistribution in pancreas of C57BL/6 mouse xenografted with mouse B16F10 cells at 3.7 MBq, iv after 1 hr by gamma-scintillation counting analysis; assay type: ADME, organism-based, B16-F10; details: in vivo; how it was run: as §1
[6] = test system: Liver; test: Biodistribution in liver of C57BL/6 mouse xenografted with mouse B16F10 cells at 3.7 MBq, iv after 1 hr by gamma-scintillation counting analysis; assay type: ADME, organism-based, B16-F10; details: in vivo; how it was run: as §1
[7] = test system: Mus musculus; test: Biodistribution in lungs of C57BL/6 mouse xenografted with mouse B16F10 cells at 3.7 MBq, iv after 1 hr by gamma-scintillation counting analysis; assay type: ADME, organism-based, Lung, B16-F10; details: in vivo; how it was run: as §1
[8] = test system: Heart; test: Biodistribution in heart of C57BL/6 mouse xenografted with mouse B16F10 cells at 3.7 MBq, iv after 1 hr by gamma-scintillation counting analysis; assay type: ADME, organism-based, B16-F10; details: in vivo; how it was run: as §1
[9] = test system: Mus musculus; test: Biodistribution in tumor of C57BL/6 mouse xenografted with mouse B16F10 cells at 3.7 MBq, iv after 1 hr by gamma-scintillation counting analysis; assay type: ADME, organism-based, Neoplasm, B16-F10; details: in vivo; how it was run: as §1
[10] = test system: Blood; test: Biodistribution in blood of C57BL/6 mouse xenografted with mouse B16F10 cells at 3.7 MBq, iv after 1 hr by gamma-scintillation counting analysis; assay type: ADME, organism-based, B16-F10; details: in vivo; how it was run: as §1
[11] = Drug uptake in tumor of C57BL/6 mouse xenografted with mouse B16F10 cells at 3.7 MBq, iv after 2 hrs by PET imaging analysis; assay type: ADME, organism-based, Neoplasm, B16-F10; details: in vivo
How it was run: (§2)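 Static small-animal PET at 0.5, 1 and 2 h after tail-vein injection of ~3.7 MBq (100 μCi) into B16F10-bearing C57BL/6 mice (n = 4 per probe). Isoflurane anesthesia, 5% induction and 2% maintenance in O2. Decay-corrected images. ROI-derived %ID/g assumes 1 g/ml density, without attenuation correction. Mean ± SD.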

[12] = Drug uptake in tumor of C57BL/6 mouse xenografted with mouse B16F10 cells at 3.7 MBq, iv after 1 hr by PET imaging analysis; assay type: ADME, organism-based, Neoplasm, B16-F10; details: in vivo; how it was run: as §2
[13] = Drug uptake in tumor of C57BL/6 mouse xenografted with mouse B16F10 cells at 3.7 MBq, iv after 0.5 hrs by PET imaging analysis; assay type: ADME, organism-based, Neoplasm, B16-F10; details: in vivo; how it was run: as §2
[14] = test system: Nucleic Acid; test: Ratio of drug uptake in tumor to muscle of C57BL/6 mouse xenografted with mouse B16F10 cells at 3.7 MBq, iv after 2 hrs by gamma-scintillation counting analysis; assay type: ADME, organism-based, B16-F10; details: in vivo
How it was run: (§3)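 Same subcutaneous B16F10 model and tail-vein dose of about 3.7 MBq (100 μCi), n = 4 per group. Dissection at 1 or 2 h p.i. Gamma-counter %ID/g of tumor divided by that of blood, lung, liver or muscle, given as mean ± SD.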

[15] = test system: Nucleic Acid; test: Ratio of drug uptake in tumor to liver of C57BL/6 mouse xenografted with mouse B16F10 cells at 3.7 MBq, iv after 2 hrs by gamma-scintillation counting analysis; assay type: ADME, organism-based, B16-F10; details: in vivo; how it was run: as §3
[16] = test system: Nucleic Acid; test: Ratio of drug uptake in tumor to lungs of C57BL/6 mouse xenografted with mouse B16F10 cells at 3.7 MBq, iv after 2 hrs by gamma-scintillation counting analysis; assay type: ADME, organism-based, B16-F10; details: in vivo; how it was run: as §3
[17] = test system: Nucleic Acid; test: Ratio of drug uptake in tumor to blood of C57BL/6 mouse xenografted with mouse B16F10 cells at 3.7 MBq, iv after 2 hrs by gamma-scintillation counting analysis; assay type: ADME, organism-based, B16-F10; details: tumour; how it was run: as §3
[18] = test system: Nucleic Acid; test: Ratio of drug uptake in tumor to muscle of C57BL/6 mouse xenografted with mouse B16F10 cells at 3.7 MBq, iv after 1 hr by gamma-scintillation counting analysis; assay type: ADME, organism-based, B16-F10; details: in vivo; how it was run: as §3
[19] = test system: Nucleic Acid; test: Ratio of drug uptake in tumor to liver of C57BL/6 mouse xenografted with mouse B16F10 cells at 3.7 MBq, iv after 1 hr by gamma-scintillation counting analysis; assay type: ADME, organism-based, B16-F10; details: in vivo; how it was run: as §3
[20] = test system: Nucleic Acid; test: Ratio of drug uptake in tumor to lungs of C57BL/6 mouse xenografted with mouse B16F10 cells at 3.7 MBq, iv after 1 hr by gamma-scintillation counting analysis; assay type: ADME, organism-based, B16-F10; details: in vivo; how it was run: as §3
[21] = test system: Nucleic Acid; test: Ratio of drug uptake in tumor to blood of C57BL/6 mouse xenografted with mouse B16F10 cells at 3.7 MBq, iv after 1 hr by gamma-scintillation counting analysis; assay type: ADME, organism-based, B16-F10; details: tumour; how it was run: as §3
[22] = test system: Mus musculus; test: Biodistribution in eye of C57BL/6 mouse xenografted with mouse B16F10 cells at 3.7 MBq, iv after 2 hrs by gamma-scintillation counting analysis; assay type: ADME, organism-based, B16-F10; details: in vivo; how it was run: as §1
[23] = test system: Bone; test: Biodistribution in bone of C57BL/6 mouse xenografted with mouse B16F10 cells at 3.7 MBq, iv after 2 hrs by gamma-scintillation counting analysis; assay type: ADME, organism-based, Bone element, B16-F10; details: in vivo; how it was run: as §1
[24] = test system: Muscle tissue; test: Biodistribution in muscle of C57BL/6 mouse xenografted with mouse B16F10 cells at 3.7 MBq, iv after 2 hrs by gamma-scintillation counting analysis; assay type: ADME, organism-based, B16-F10; details: in vivo; how it was run: as §1
[25] = test system: Zone of skin; test: Biodistribution in skin of C57BL/6 mouse xenografted with mouse B16F10 cells at 3.7 MBq, iv after 2 hrs by gamma-scintillation counting analysis; assay type: ADME, organism-based, B16-F10; details: in vivo; how it was run: as §1
[26] = test system: Kidney; test: Biodistribution in kidney of C57BL/6 mouse xenografted with mouse B16F10 cells at 3.7 MBq, iv after 2 hrs by gamma-scintillation counting analysis; assay type: ADME, organism-based, B16-F10; details: in vivo; how it was run: as §1
[27] = test system: Intestine; test: Biodistribution in intestine of C57BL/6 mouse xenografted with mouse B16F10 cells at 3.7 MBq, iv after 2 hrs by gamma-scintillation counting analysis; assay type: ADME, organism-based, B16-F10; details: in vivo; how it was run: as §1
[28] = test system: Brain; test: Biodistribution in brain of C57BL/6 mouse xenografted with mouse B16F10 cells at 3.7 MBq, iv after 2 hrs by gamma-scintillation counting analysis; assay type: ADME, organism-based, B16-F10; details: in vivo; how it was run: as §1
[29] = test system: Stomach; test: Biodistribution in stomach of C57BL/6 mouse xenografted with mouse B16F10 cells at 3.7 MBq, iv after 2 hrs by gamma-scintillation counting analysis; assay type: ADME, organism-based, B16-F10; details: in vivo; how it was run: as §1
[30] = test system: Pancreas; test: Biodistribution in pancreas of C57BL/6 mouse xenografted with mouse B16F10 cells at 3.7 MBq, iv after 2 hrs by gamma-scintillation counting analysis; assay type: ADME, organism-based, B16-F10; details: in vivo; how it was run: as §1
[31] = test system: Spleen; test: Biodistribution in spleen of C57BL/6 mouse xenografted with mouse B16F10 cells at 3.7 MBq, iv after 2 hrs by gamma-scintillation counting analysis; assay type: ADME, organism-based, B16-F10; details: in vivo; how it was run: as §1
[32] = test system: Liver; test: Biodistribution in liver of C57BL/6 mouse xenografted with mouse B16F10 cells at 3.7 MBq, iv after 2 hrs by gamma-scintillation counting analysis; assay type: ADME, organism-based, B16-F10; details: in vivo; how it was run: as §1
[33] = test system: Mus musculus; test: Biodistribution in lungs of C57BL/6 mouse xenografted with mouse B16F10 cells at 3.7 MBq, iv after 2 hrs by gamma-scintillation counting analysis; assay type: ADME, organism-based, Lung, B16-F10; details: in vivo; how it was run: as §1
[34] = test system: Heart; test: Biodistribution in heart of C57BL/6 mouse xenografted with mouse B16F10 cells at 3.7 MBq, iv after 2 hrs by gamma-scintillation counting analysis; assay type: ADME, organism-based, B16-F10; details: in vivo; how it was run: as §1
[35] = test system: Blood; test: Biodistribution in blood of C57BL/6 mouse xenografted with mouse B16F10 cells at 3.7 MBq, iv after 2 hrs by gamma-scintillation counting analysis; assay type: ADME, organism-based, B16-F10; details: in vivo; how it was run: as §1
[36] = test system: Mus musculus; test: Biodistribution in tumor of C57BL/6 mouse xenografted with mouse B16F10 cells at 3.7 MBq, iv after 2 hrs by gamma-scintillation counting analysis; assay type: ADME, organism-based, Neoplasm, B16-F10; details: in vivo; how it was run: as §1
[37] = test system: Bone; test: Biodistribution in bone of C57BL/6 mouse xenografted with mouse B16F10 cells at 3.7 MBq, iv after 1 hr by gamma-scintillation counting analysis; assay type: ADME, organism-based, Bone element, B16-F10; details: in vivo; how it was run: as §1
[38] = test system: Mus musculus; test: Biodistribution in eye of C57BL/6 mouse xenografted with mouse B16F10 cells at 3.7 MBq, iv after 1 hr by gamma-scintillation counting analysis; assay type: ADME, organism-based, B16-F10; details: in vivo; how it was run: as §1
[39] = test system: Muscle tissue; test: Biodistribution in muscle of C57BL/6 mouse xenografted with mouse B16F10 cells at 3.7 MBq, iv after 1 hr by gamma-scintillation counting analysis; assay type: ADME, organism-based, B16-F10; details: in vivo; how it was run: as §1
[40] = test system: Zone of skin; test: Biodistribution in skin of C57BL/6 mouse xenografted with mouse B16F10 cells at 3.7 MBq, iv after 1 hr by gamma-scintillation counting analysis; assay type: ADME, organism-based, B16-F10; details: in vivo; how it was run: as §1
[41] = test system: Kidney; test: Biodistribution in kidney of C57BL/6 mouse xenografted with mouse B16F10 cells at 3.7 MBq, iv after 1 hr by gamma-scintillation counting analysis; assay type: ADME, organism-based, B16-F10; details: in vivo; how it was run: as §1

Drug uptake [1]: 2.28 % ID/g
Drug uptake [2]: 0.49 % ID/g
Drug uptake [3]: 2.24 % ID/g
Drug uptake [4]: 1.09 % ID/g
Drug uptake [5]: 1.06 % ID/g
Drug uptake [6]: 2.07 % ID/g
Drug uptake [7]: 0.88 % ID/g
Drug uptake [8]: 0.6 % ID/g
Drug uptake [9]: 7.54 % ID/g
Drug uptake [10]: 0.33 % ID/g
Drug uptake [11]: 9.73 % ID/g
Drug uptake [12]: 8.97 % ID/g
Drug uptake [13]: 9.52 % ID/g
Ratio [14]: 27.75
Ratio [15]: 4.16
Ratio [16]: 9.46
Ratio [17]: 44.33
Ratio [18]: 13.12
Ratio [19]: 3.85
Ratio [20]: 8.81
Ratio [21]: 28.32
Drug uptake [22]: 32.45 % ID/g
Drug uptake [23]: 10.27 % ID/g
Drug uptake [24]: 0.2 % ID/g
Drug uptake [25]: 0.63 % ID/g
Drug uptake [26]: 0.69 % ID/g
Drug uptake [27]: 0.98 % ID/g
Drug uptake [28]: 0.24 % ID/g
Drug uptake [29]: 1.64 % ID/g
Drug uptake [30]: 0.44 % ID/g
Drug uptake [31]: 0.31 % ID/g
Drug uptake [32]: 1.41 % ID/g
Drug uptake [33]: 0.59 % ID/g
Drug uptake [34]: 0.37 % ID/g
Drug uptake [35]: 0.15 % ID/g
Drug uptake [36]: 8.66 % ID/g
Drug uptake [37]: 11.29 % ID/g
Drug uptake [38]: 35.96 % ID/g
Drug uptake [39]: 0.6 % ID/g
Drug uptake [40]: 0.73 % ID/g
Drug uptake [41]: 1.34 % ID/g
SMILES: CCN(CC)CCNC(=O)c1cc([18F])ccn1
